# Active and inactive are the calls of the source. The calls are words filed in the database; no cut-off is given here.
# Target: Metabotropic glutamate receptor 5 (Rattus norvegicus, UniProt P31424)
# Assay: Modulation of rat mGlu5 receptor assessed as calcium mobilization by cell based fluorescence assay
# Format: functional
# Settings: not given
# Outline: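 Calcium mobilization assay with fluorescence read-out in cells expressing mGlu5; full concentration-response curves; % Glu Max is the amplitude of response with 30 μM test compound as a percentage of the maximal response to 100 μM glutamate; values averaged over n-3.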
# Chain of Metabotropic glutamate receptor 5 (P31424 whole entry): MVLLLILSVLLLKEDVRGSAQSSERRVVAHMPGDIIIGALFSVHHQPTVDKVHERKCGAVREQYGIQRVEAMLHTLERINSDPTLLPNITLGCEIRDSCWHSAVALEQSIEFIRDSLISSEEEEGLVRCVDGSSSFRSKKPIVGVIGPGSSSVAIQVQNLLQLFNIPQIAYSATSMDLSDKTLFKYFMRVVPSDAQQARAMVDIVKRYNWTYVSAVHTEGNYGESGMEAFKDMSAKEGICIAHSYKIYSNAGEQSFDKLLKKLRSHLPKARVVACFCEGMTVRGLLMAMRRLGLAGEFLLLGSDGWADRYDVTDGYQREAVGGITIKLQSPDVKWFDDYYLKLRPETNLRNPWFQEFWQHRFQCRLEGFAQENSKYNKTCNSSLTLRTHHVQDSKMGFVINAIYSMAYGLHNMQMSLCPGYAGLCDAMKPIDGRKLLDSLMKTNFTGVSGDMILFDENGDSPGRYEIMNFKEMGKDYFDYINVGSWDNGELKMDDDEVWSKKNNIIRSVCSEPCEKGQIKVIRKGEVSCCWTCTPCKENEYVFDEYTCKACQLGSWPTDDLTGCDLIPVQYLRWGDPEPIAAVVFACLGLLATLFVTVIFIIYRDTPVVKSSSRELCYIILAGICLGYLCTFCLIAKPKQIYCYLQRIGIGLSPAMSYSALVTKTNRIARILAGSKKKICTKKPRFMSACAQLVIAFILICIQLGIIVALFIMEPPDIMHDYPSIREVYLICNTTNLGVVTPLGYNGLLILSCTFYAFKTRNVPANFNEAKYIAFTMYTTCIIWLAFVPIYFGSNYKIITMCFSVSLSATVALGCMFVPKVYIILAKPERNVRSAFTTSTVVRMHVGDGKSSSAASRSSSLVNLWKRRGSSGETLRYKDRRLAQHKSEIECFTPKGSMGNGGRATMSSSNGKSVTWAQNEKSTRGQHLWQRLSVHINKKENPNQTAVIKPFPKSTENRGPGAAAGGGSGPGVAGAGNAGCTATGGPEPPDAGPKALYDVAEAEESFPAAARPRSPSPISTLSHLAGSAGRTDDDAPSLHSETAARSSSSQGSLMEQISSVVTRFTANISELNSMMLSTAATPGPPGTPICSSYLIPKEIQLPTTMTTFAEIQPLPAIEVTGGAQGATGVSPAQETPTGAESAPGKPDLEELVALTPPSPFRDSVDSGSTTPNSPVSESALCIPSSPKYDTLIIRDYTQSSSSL
row,Structure (SMILES),EC50
1,Cc1cccc(OCc2cc3n(n2)[C@H](C)CN(c2ccc(F)cc2)C3=O)c1,> 10 µM
2,C[C@@H]1CN(c2ccc(F)cc2)C(=O)c2cc(COc3ccc(F)cn3)nn21,> 10 µM
3,C[C@@H]1CN(c2ccccc2Cl)C(=O)c2cc(COc3ccc(F)cn3)nn21,1.01 µM
4,Cc1cccc(OCc2cc3n(n2)[C@H](C)CN(c2ccc(F)cc2)C3=O)n1,2.25 µM
5,C[C@@H]1CN(c2ccc(F)cc2)C(=O)c2cc(COc3ccc(F)cc3)nn21,0.092 µM
6,C[C@@H]1CN(c2ccccn2)C(=O)c2cc(COc3ccc(F)cn3)nn21,3.52 µM
7,C[C@@H]1CN(c2cccc(F)c2)C(=O)c2cc(COc3ccc(F)cn3)nn21,2.72 µM
8,Cc1ccnc(OCc2cc3n(n2)[C@H](C)CN(c2ccc(F)cc2)C3=O)c1,> 10 µM
9,Cc1ccc(N2C[C@@H](C)n3nc(COc4ccc(F)cn4)cc3C2=O)cc1,> 10 µM
10,C[C@@H]1CN(c2cccnc2)C(=O)c2cc(COc3ccc(Cl)cn3)nn21,> 30 µM
11,C[C@@H]1CN(c2cccc(Cl)c2)C(=O)c2cc(COc3ccc(F)cn3)nn21,1.85 µM
12,COc1ccccc1N1C[C@@H](C)n2nc(COc3ccc(F)cn3)cc2C1=O,0.301 µM
13,CCOc1ccc(OCc2cc3n(n2)[C@H](C)CN(c2ccc(F)cc2)C3=O)cc1,> 30 µM
14,C[C@@H]1CN(c2ccc(F)cc2)C(=O)c2cc(COc3ccc(Cl)cn3)nn21,2.92 µM
15,C[C@@H]1CN(c2cnccc2F)C(=O)c2cc(COc3ccc(Cl)cn3)nn21,> 30 µM

# Test system: not listed separately
# Assay: Half life in rat at 0.2 mg/kg, iv administered as cassette dose
# Format: ADME, organism-based
# Settings: in vivo
row,Structure (SMILES),half-life
1,C[C@@H]1CN(c2ccc(F)cc2)C(=O)c2cc(COc3ccc(F)cn3)nn21,1.47 h
2,C[C@@H]1CN(c2ccc(F)cc2)C(=O)c2cc(COc3ccc(F)cc3)nn21,1.58 h
3,C[C@@H]1CN(c2cccnc2)C(=O)c2cc(COc3ccc(Cl)cn3)nn21,0.35 h
4,CCOc1ccc(OCc2cc3n(n2)[C@H](C)CN(c2ccc(F)cc2)C3=O)cc1,0.533 h
5,C[C@@H]1CN(c2ccc(F)cc2)C(=O)c2cc(COc3ccc(Cl)cn3)nn21,2.35 h

# Test system: not listed separately
# Assay: Plasma clearance in rat at 0.2 mg/kg, iv administered as cassette dose
# Format: ADME, organism-based
# Settings: not given
row,Structure (SMILES),clearance
1,C[C@@H]1CN(c2ccc(F)cc2)C(=O)c2cc(COc3ccc(F)cn3)nn21,82 mL/min/kg
2,C[C@@H]1CN(c2ccc(F)cc2)C(=O)c2cc(COc3ccc(F)cc3)nn21,40 mL/min/kg
3,C[C@@H]1CN(c2cccnc2)C(=O)c2cc(COc3ccc(Cl)cn3)nn21,50 mL/min/kg
4,CCOc1ccc(OCc2cc3n(n2)[C@H](C)CN(c2ccc(F)cc2)C3=O)cc1,82 mL/min/kg
5,C[C@@H]1CN(c2ccc(F)cc2)C(=O)c2cc(COc3ccc(Cl)cn3)nn21,29 mL/min/kg

# Target: Metabotropic glutamate receptor 5 (Rattus norvegicus) (UniProt P31424)
# Sequence (P31424 21-1203 limits assumed): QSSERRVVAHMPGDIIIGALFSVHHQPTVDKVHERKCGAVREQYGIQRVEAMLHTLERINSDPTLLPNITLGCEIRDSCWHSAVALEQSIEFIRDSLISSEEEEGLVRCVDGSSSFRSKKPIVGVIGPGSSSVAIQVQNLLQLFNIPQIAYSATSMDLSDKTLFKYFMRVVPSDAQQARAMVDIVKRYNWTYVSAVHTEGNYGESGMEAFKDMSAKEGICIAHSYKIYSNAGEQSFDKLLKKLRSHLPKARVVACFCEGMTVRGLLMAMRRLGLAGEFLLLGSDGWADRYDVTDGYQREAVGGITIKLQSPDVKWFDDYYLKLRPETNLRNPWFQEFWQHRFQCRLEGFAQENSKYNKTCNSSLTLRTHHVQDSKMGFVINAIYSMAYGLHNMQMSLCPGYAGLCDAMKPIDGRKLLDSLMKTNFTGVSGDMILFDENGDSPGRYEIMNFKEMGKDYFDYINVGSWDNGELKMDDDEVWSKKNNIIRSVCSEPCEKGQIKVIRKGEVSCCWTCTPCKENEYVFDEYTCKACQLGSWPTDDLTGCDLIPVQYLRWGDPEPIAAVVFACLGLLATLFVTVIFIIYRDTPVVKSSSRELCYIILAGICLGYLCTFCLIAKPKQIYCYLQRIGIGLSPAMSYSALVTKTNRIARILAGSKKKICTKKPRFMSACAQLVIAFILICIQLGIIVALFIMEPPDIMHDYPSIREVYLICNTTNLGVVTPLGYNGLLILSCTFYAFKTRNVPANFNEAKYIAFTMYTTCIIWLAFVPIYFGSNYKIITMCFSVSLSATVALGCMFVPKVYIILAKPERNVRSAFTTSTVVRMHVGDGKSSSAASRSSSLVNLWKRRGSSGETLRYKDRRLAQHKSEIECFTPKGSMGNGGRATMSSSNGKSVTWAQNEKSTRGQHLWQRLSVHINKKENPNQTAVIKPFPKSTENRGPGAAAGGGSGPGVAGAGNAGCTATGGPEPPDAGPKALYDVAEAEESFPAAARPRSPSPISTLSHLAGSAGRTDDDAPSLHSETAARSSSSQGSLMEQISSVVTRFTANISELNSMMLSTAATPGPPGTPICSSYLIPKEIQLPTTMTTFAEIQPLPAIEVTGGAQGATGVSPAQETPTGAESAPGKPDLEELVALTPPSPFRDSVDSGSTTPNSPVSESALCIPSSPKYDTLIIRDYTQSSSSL
# Assay: Negative allosteric modulation of rat mGlu5 receptor assessed as calcium mobilization by cell based fluorescence assay
# Format: functional
# Settings: not given
row,Structure (SMILES),Activity
1,Cc1cccc(OCc2cc3n(n2)[C@H](C)CN(c2ccc(F)cc2)C3=O)c1,Active
2,C[C@@H]1CN(c2ccc(F)cc2)C(=O)c2cc(COc3ccc(F)cn3)nn21,Active
3,C[C@@H]1CN(c2ccccc2Cl)C(=O)c2cc(COc3ccc(F)cn3)nn21,Active
4,Cc1cccc(OCc2cc3n(n2)[C@H](C)CN(c2ccc(F)cc2)C3=O)n1,Active
5,C[C@@H]1CN(c2ccccn2)C(=O)c2cc(COc3ccc(F)cn3)nn21,Active
6,C[C@@H]1CN(c2cccc(F)c2)C(=O)c2cc(COc3ccc(F)cn3)nn21,Active
7,Cc1ccnc(OCc2cc3n(n2)[C@H](C)CN(c2ccc(F)cc2)C3=O)c1,Active
8,Cc1ccc(N2C[C@@H](C)n3nc(COc4ccc(F)cn4)cc3C2=O)cc1,Active
9,C[C@@H]1CN(c2cccc(Cl)c2)C(=O)c2cc(COc3ccc(F)cn3)nn21,Active
10,COc1ccccc1N1C[C@@H](C)n2nc(COc3ccc(F)cn3)cc2C1=O,Active

# Test system: Plasma
# Assay: Fraction unbound in rat plasma
# Format: ADME, cell-free
# Settings: not given
row,Structure (SMILES),Fu
1,C[C@@H]1CN(c2ccc(F)cc2)C(=O)c2cc(COc3ccc(F)cn3)nn21,0.135
2,C[C@@H]1CN(c2ccccc2Cl)C(=O)c2cc(COc3ccc(F)cn3)nn21,0.054
3,C[C@@H]1CN(c2ccc(F)cc2)C(=O)c2cc(COc3ccc(F)cc3)nn21,0.06
4,C[C@@H]1CN(c2cccc(F)c2)C(=O)c2cc(COc3ccc(F)cn3)nn21,0.094
5,C[C@@H]1CN(c2cccnc2)C(=O)c2cc(COc3ccc(Cl)cn3)nn21,0.118
6,C[C@@H]1CN(c2cccc(Cl)c2)C(=O)c2cc(COc3ccc(F)cn3)nn21,0.034
7,CCOc1ccc(OCc2cc3n(n2)[C@H](C)CN(c2ccc(F)cc2)C3=O)cc1,0.005
8,C[C@@H]1CN(c2ccc(F)cc2)C(=O)c2cc(COc3ccc(Cl)cn3)nn21,0.034
9,C[C@@H]1CN(c2cnccc2F)C(=O)c2cc(COc3ccc(Cl)cn3)nn21,0.085

# Target: Metabotropic glutamate receptor 5 (Rattus norvegicus) (UniProt P31424)
# Assay: Positive allosteric modulation of rat mGlu5 receptor assessed as calcium mobilization by cell based fluorescence assay
# Format: functional
# Settings: not given
row,Structure (SMILES),Activity
1,C[C@@H]1CN(c2ccc(F)cc2)C(=O)c2cc(COc3ccc(F)cc3)nn21,Active
2,C[C@@H]1CN(c2ccc(F)cc2)C(=O)c2cc(COc3ccc(Cl)cn3)nn21,Active

# Target: Metabotropic glutamate receptor 5 (Rattus norvegicus) (UniProt P31424)
# Assay: Modulation of rat mGlu5 receptor assessed as assessed as calcium mobilization at 30 uM by cell based fluorescence assay
# Format: functional
# Settings: not given
row,Structure (SMILES),Activity
1,Cc1cccc(OCc2cc3n(n2)[C@H](C)CN(c2ccc(F)cc2)C3=O)c1,39.7%
2,C[C@@H]1CN(c2ccc(F)cc2)C(=O)c2cc(COc3ccc(F)cn3)nn21,46.5%
3,C[C@@H]1CN(c2ccccc2Cl)C(=O)c2cc(COc3ccc(F)cn3)nn21,8.78%
4,Cc1cccc(OCc2cc3n(n2)[C@H](C)CN(c2ccc(F)cc2)C3=O)n1,2.47%
5,C[C@@H]1CN(c2ccc(F)cc2)C(=O)c2cc(COc3ccc(F)cc3)nn21,87%
6,C[C@@H]1CN(c2ccccn2)C(=O)c2cc(COc3ccc(F)cn3)nn21,3.71%
7,C[C@@H]1CN(c2cccc(F)c2)C(=O)c2cc(COc3ccc(F)cn3)nn21,9.71%
8,Cc1ccnc(OCc2cc3n(n2)[C@H](C)CN(c2ccc(F)cc2)C3=O)c1,46.9%
9,Cc1ccc(N2C[C@@H](C)n3nc(COc4ccc(F)cn4)cc3C2=O)cc1,54.8%
10,C[C@@H]1CN(c2cccc(Cl)c2)C(=O)c2cc(COc3ccc(F)cn3)nn21,19.2%
11,COc1ccccc1N1C[C@@H](C)n2nc(COc3ccc(F)cn3)cc2C1=O,3.28%
12,C[C@@H]1CN(c2ccc(F)cc2)C(=O)c2cc(COc3ccc(Cl)cn3)nn21,81.4%

# Target: Metabotropic glutamate receptor 3 (Rattus norvegicus) (UniProt P31422)
# Sequence (P31422 23-879 limits assumed): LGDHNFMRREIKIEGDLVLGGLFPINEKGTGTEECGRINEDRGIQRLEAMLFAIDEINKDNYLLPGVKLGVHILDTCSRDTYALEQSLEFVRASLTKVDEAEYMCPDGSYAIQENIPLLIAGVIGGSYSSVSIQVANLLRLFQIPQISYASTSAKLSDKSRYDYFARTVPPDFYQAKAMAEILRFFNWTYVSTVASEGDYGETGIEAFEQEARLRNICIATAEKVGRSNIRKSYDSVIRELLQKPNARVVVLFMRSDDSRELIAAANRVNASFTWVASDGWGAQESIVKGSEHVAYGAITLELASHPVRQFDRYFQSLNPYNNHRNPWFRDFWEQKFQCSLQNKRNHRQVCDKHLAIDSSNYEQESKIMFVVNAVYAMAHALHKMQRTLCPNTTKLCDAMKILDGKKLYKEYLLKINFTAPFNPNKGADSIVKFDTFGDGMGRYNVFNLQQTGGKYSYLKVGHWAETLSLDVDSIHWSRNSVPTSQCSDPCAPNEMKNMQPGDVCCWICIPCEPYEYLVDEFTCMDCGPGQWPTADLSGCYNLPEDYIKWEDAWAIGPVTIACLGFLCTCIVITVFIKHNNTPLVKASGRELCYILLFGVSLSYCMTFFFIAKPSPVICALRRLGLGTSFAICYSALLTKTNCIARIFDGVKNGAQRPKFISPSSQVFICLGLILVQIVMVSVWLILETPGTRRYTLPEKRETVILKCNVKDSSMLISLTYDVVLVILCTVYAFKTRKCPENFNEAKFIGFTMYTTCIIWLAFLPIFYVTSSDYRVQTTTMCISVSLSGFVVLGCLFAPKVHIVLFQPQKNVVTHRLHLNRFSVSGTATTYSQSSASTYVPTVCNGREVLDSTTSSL
# Assay: Negative allosteric modulation of rat mGlu3 receptor assessed as amplitude response at 30 uM relative to glutamate
# Settings: not given
# Outline: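 Calcium mobilization in cell line stably expressing rat mGlu3 with promiscuous Gα15; fluorescence read-out; amplitude of glutamate response with 30 μM test compound expressed as percentage of maximal response (100 μM glutamate); average of n = 3.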
row,Structure (SMILES),Activity
1,Cc1cccc(OCc2cc3n(n2)[C@H](C)CN(c2ccc(F)cc2)C3=O)c1,2.35%
2,C[C@@H]1CN(c2ccc(F)cc2)C(=O)c2cc(COc3ccc(F)cn3)nn21,1.71%
3,C[C@@H]1CN(c2ccccc2Cl)C(=O)c2cc(COc3ccc(F)cn3)nn21,1.37%
4,Cc1cccc(OCc2cc3n(n2)[C@H](C)CN(c2ccc(F)cc2)C3=O)n1,1.12%
5,C[C@@H]1CN(c2ccc(F)cc2)C(=O)c2cc(COc3ccc(F)cc3)nn21,2.09%
6,C[C@@H]1CN(c2ccccn2)C(=O)c2cc(COc3ccc(F)cn3)nn21,0.96%
7,C[C@@H]1CN(c2cccc(F)c2)C(=O)c2cc(COc3ccc(F)cn3)nn21,1.44%
8,Cc1ccnc(OCc2cc3n(n2)[C@H](C)CN(c2ccc(F)cc2)C3=O)c1,0.86%
9,Cc1ccc(N2C[C@@H](C)n3nc(COc4ccc(F)cn4)cc3C2=O)cc1,1.04%
10,C[C@@H]1CN(c2cccnc2)C(=O)c2cc(COc3ccc(Cl)cn3)nn21,1.73%
11,C[C@@H]1CN(c2cccc(Cl)c2)C(=O)c2cc(COc3ccc(F)cn3)nn21,2.3%
12,COc1ccccc1N1C[C@@H](C)n2nc(COc3ccc(F)cn3)cc2C1=O,1.49%
13,CCOc1ccc(OCc2cc3n(n2)[C@H](C)CN(c2ccc(F)cc2)C3=O)cc1,3.39%
14,C[C@@H]1CN(c2ccc(F)cc2)C(=O)c2cc(COc3ccc(Cl)cn3)nn21,1.84%
15,C[C@@H]1CN(c2cnccc2F)C(=O)c2cc(COc3ccc(Cl)cn3)nn21,1.45%

# Target: Metabotropic glutamate receptor 3 (Rattus norvegicus, UniProt P31422)
# Sequence (P31422 whole entry): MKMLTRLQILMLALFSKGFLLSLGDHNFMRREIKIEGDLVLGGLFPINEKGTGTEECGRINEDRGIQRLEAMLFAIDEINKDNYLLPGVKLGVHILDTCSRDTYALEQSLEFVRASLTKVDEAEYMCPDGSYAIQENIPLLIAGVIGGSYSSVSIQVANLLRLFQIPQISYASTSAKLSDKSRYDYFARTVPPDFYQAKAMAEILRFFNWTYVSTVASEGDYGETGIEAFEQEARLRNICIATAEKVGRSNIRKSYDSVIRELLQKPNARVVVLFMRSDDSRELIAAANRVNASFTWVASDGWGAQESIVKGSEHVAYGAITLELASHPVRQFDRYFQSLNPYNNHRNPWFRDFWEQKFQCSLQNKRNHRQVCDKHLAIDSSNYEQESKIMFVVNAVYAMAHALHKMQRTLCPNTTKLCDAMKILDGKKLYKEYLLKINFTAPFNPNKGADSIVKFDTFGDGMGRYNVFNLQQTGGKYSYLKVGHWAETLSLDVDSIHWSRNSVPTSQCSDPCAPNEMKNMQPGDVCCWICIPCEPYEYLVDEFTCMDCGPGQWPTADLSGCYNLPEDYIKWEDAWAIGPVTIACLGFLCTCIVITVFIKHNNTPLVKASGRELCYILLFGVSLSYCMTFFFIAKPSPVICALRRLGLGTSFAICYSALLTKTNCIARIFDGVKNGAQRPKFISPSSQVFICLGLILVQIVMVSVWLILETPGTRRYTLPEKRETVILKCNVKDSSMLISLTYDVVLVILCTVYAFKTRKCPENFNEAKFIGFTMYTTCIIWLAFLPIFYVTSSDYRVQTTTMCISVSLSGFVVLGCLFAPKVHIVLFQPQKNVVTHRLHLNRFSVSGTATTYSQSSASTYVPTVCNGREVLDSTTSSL
# Assay: Negative allosteric modulation of rat mGlu3 receptor assessed as calcium mobilization by cell based fluorescence assay
# Format: functional
# Settings: not given
# Outline: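 Cell line stably expressing rat mGlu3 with the promiscuous G-protein Gα15. Calcium mobilization with fluorescence read-out, inhibition of the glutamate response. Full concentration-response curves, top concentration 30 μM. % Glu Max is the response with 30 μM test compound as a percentage of the maximal response to 100 μM glutamate. Values averaged over n-3.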
row,Structure (SMILES),IC50
1,Cc1cccc(OCc2cc3n(n2)[C@H](C)CN(c2ccc(F)cc2)C3=O)c1,1.44 µM
2,C[C@@H]1CN(c2ccc(F)cc2)C(=O)c2cc(COc3ccc(F)cn3)nn21,0.539 µM
3,C[C@@H]1CN(c2ccccc2Cl)C(=O)c2cc(COc3ccc(F)cn3)nn21,0.141 µM
4,Cc1cccc(OCc2cc3n(n2)[C@H](C)CN(c2ccc(F)cc2)C3=O)n1,2.37 µM
5,C[C@@H]1CN(c2ccc(F)cc2)C(=O)c2cc(COc3ccc(F)cc3)nn21,0.462 µM
6,C[C@@H]1CN(c2ccccn2)C(=O)c2cc(COc3ccc(F)cn3)nn21,0.915 µM
7,C[C@@H]1CN(c2cccc(F)c2)C(=O)c2cc(COc3ccc(F)cn3)nn21,0.192 µM
8,Cc1ccnc(OCc2cc3n(n2)[C@H](C)CN(c2ccc(F)cc2)C3=O)c1,2.09 µM
9,Cc1ccc(N2C[C@@H](C)n3nc(COc4ccc(F)cn4)cc3C2=O)cc1,0.269 µM
10,C[C@@H]1CN(c2cccnc2)C(=O)c2cc(COc3ccc(Cl)cn3)nn21,0.608 µM
11,C[C@@H]1CN(c2cccc(Cl)c2)C(=O)c2cc(COc3ccc(F)cn3)nn21,0.145 µM
12,COc1ccccc1N1C[C@@H](C)n2nc(COc3ccc(F)cn3)cc2C1=O,0.339 µM
13,CCOc1ccc(OCc2cc3n(n2)[C@H](C)CN(c2ccc(F)cc2)C3=O)cc1,1.16 µM
14,C[C@@H]1CN(c2ccc(F)cc2)C(=O)c2cc(COc3ccc(Cl)cn3)nn21,0.605 µM
15,C[C@@H]1CN(c2cnccc2F)C(=O)c2cc(COc3ccc(Cl)cn3)nn21,0.482 µM

# Test system: not listed separately
# Assay: Volume of distribution at steady state in rat at 0.2 mg/kg, iv administered as cassette dose
# Format: ADME, organism-based
# Settings: in vivo, read-out: Vdss
row,Structure (SMILES),Vd
1,C[C@@H]1CN(c2ccc(F)cc2)C(=O)c2cc(COc3ccc(F)cn3)nn21,6.6 L/kg
2,C[C@@H]1CN(c2ccc(F)cc2)C(=O)c2cc(COc3ccc(F)cc3)nn21,3.5 L/kg
3,C[C@@H]1CN(c2cccnc2)C(=O)c2cc(COc3ccc(Cl)cn3)nn21,1.2 L/kg
4,CCOc1ccc(OCc2cc3n(n2)[C@H](C)CN(c2ccc(F)cc2)C3=O)cc1,2.2 L/kg
5,C[C@@H]1CN(c2ccc(F)cc2)C(=O)c2cc(COc3ccc(Cl)cn3)nn21,5.2 L/kg
